≈ marks a conversion by molar mass, not a printed value. Like-named read-outs stand apart in the source and are kept apart here.
How the values were obtained:
[1] = biological target: VEGFR2 (Homo sapiens, UniProt P35968); assay: Kinase inhibition assay, VEGFR2; format: biochemical
[2] = biological target: EGFR (Homo sapiens, UniProt P00533); assay: Kinase inhibition assay, EGFR; format: biochemical
[3] = tested on: B16 melanoma cell line; assay: Cell proliferation; format: cell-based; conditions: for B16 GI ratio: B16 cells, test concentration not given; for IC50: Mus musculus, read-out: IC50, B16 melanoma cell line
[4] = biological target: Hsp90α (Homo sapiens, UniProt P07900); assay: Kinase inhibition assay, Hsp90α; format: biochemical
[5] = biological target: PI3Kα (Homo sapiens, UniProt P42336); assay: Kinase inhibition assay, PI3Kα; format: biochemical
[6] = tested on: B16 cells; assay: Western blotting of B16 melanoma cell extracts; format: cell-based
In short: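 Total protein was extracted from treated B16 cells, separated by SDS-PAGE (7.5–15% gels, chosen by protein size) and transferred to PVDF. Membranes were blocked with 5% BSA, incubated with primary antibodies on ice overnight, then with HRP-conjugated secondary antibodies for 1 h at room temperature. Bands were detected by ECL. Migration- and invasion-related proteins were assessed at 20 and 40 μg/mL.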

[7] = tested on: several cancer cells (B16, HepG2, A549, SW620, MCF-7, Hela); assay: Cytotoxic activity in several cancer cells; format: cell-based; conditions: Figure 5(A)
In short: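 Cells were kept in DMEM with 10% FBS at 37 °C and 5% CO2 and used in exponential growth. They were seeded at 3–6 × 10^3 cells/well for 24 h, then given DMSO or various compound concentrations for 24 or 48 h. MTT (0.5 mg/mL in medium) was added for 3 h at 37 °C and dissolved in DMSO; absorbance was read at 570 nm. Three experiments, each in triplicate.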

[8] = tested on: B16 cells; assay: Wound-healing cell migration assay; format: cell-based; conditions: 24 h of exposure, dose-dependent
In short: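 B16 cells were seeded at 1 × 10^5 per well in 6-well plates in DMEM and grown overnight. Three scratches per well were made with a 200 µl pipette tip. After a PBS wash, serum-free DMEM containing various compound concentrations or DMSO was added. Migration was assessed by light microscopy between 0 h and 24 h.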

[9] = tested on: B16 cells; assay: Colony formation assay; format: cell-based; conditions: 8m-incubated B16 cells vs control group
[10] = tested on: B16 cells; assay: Transwell Matrigel invasion assay; format: cell-based; conditions: dose-dependent
In short: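 Transwell chambers with 8-μm pores and Matrigel-precoated top chambers were used. B16 cells (1 × 105) in serum-free medium went into the top chamber, with DMEM in the bottom chamber. Invaded cells were stained with crystal violet and counted under a microscope in triplicate.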

[11] = tested on: B16 melanoma xenograft; assay: B16 subcutaneous tumor xenograft model; format: in vivo, C57BL/6J mice; conditions: for tumor growth inhibition ratio: B16 subcutaneous xenograft, C57BL/6J mice, once a day
In short: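 Female C57BL/6J mice, 8–12 weeks old, received B16 cells subcutaneously in the dorsal flank (5 × 105 in 100 μL PBS). Groups of 8 were dosed once a day with test compound or NS control. Tumours were measured every two days and volume was taken as a×b2×0.5. Excised tumours were formalin-fixed, paraffin-embedded, sectioned, and stained for TUNEL, EGFR, Akt, pAkt473 and Ki67.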

[12] = tested on: B16 cells; assay: Cell cycle analysis by PI staining flow cytometry; format: cell-based; conditions: 24 h treatment
[13] = tested on: B16 cells; assay: Flow cytometry with annexinV/PI dual staining; format: cell-based; conditions: 24 h incubation

Chain of EGFR (P00533 25-1210): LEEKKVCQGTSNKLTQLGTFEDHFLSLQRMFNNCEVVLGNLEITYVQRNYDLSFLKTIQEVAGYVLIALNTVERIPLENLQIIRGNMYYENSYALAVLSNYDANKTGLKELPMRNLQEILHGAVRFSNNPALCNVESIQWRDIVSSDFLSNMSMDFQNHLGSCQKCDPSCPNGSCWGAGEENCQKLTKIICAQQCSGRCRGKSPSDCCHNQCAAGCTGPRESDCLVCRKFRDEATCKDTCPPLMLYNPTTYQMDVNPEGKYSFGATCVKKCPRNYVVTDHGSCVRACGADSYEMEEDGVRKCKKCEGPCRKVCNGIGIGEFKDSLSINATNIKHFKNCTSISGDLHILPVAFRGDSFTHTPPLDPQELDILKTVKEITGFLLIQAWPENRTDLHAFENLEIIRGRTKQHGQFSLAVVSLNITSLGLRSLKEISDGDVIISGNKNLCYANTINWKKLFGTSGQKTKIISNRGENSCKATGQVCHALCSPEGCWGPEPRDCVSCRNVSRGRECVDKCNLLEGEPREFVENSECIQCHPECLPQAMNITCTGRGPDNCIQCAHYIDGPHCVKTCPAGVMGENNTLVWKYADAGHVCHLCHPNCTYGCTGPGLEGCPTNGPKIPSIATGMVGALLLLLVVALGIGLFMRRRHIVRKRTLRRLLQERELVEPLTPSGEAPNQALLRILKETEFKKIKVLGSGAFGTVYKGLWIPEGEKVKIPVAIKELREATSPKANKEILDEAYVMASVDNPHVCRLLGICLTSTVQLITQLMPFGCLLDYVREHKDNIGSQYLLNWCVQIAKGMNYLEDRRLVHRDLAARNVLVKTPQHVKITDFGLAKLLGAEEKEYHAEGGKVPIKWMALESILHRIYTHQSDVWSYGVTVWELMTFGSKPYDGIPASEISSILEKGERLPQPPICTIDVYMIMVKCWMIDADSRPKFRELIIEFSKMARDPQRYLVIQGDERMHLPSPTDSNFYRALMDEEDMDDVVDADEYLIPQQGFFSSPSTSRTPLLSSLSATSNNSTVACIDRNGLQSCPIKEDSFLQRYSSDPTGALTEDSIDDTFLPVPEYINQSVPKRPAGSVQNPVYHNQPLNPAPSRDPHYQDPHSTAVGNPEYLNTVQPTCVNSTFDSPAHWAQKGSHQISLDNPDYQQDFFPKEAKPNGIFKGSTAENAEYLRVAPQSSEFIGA
Chain of VEGFR2 (P35968 20-1356): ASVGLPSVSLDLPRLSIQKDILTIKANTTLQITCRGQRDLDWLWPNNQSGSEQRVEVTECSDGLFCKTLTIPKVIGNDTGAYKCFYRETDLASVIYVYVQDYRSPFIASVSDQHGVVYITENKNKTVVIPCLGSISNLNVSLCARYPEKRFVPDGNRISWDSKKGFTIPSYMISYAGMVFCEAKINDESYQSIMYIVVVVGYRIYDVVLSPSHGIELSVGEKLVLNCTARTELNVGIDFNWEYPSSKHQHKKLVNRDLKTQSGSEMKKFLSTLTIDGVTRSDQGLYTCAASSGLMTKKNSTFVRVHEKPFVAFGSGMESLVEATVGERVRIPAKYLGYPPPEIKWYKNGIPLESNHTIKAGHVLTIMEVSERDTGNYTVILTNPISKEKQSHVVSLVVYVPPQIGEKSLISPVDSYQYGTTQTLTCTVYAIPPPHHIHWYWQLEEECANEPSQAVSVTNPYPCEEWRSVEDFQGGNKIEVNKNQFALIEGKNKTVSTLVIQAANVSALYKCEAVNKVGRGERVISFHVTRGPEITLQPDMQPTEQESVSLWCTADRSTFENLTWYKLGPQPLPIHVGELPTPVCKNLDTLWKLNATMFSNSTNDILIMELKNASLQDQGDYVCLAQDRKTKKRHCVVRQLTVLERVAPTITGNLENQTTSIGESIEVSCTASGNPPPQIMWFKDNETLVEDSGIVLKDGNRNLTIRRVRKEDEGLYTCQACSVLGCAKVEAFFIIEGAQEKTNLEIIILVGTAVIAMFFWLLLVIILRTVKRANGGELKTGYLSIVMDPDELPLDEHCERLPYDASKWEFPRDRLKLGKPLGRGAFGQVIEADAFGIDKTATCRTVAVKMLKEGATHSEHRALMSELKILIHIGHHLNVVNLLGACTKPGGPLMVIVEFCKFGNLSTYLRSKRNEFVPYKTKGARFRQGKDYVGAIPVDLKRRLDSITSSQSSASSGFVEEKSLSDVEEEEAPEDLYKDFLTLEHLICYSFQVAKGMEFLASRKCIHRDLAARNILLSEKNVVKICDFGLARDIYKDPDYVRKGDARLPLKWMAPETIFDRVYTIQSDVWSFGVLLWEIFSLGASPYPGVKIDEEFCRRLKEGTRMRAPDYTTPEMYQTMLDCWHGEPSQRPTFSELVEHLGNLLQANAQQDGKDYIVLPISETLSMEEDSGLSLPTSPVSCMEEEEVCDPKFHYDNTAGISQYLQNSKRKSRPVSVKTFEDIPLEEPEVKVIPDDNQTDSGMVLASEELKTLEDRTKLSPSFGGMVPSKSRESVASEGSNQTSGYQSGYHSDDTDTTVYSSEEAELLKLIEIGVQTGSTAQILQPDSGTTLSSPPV
Chain of PI3Kα (P42336 whole entry): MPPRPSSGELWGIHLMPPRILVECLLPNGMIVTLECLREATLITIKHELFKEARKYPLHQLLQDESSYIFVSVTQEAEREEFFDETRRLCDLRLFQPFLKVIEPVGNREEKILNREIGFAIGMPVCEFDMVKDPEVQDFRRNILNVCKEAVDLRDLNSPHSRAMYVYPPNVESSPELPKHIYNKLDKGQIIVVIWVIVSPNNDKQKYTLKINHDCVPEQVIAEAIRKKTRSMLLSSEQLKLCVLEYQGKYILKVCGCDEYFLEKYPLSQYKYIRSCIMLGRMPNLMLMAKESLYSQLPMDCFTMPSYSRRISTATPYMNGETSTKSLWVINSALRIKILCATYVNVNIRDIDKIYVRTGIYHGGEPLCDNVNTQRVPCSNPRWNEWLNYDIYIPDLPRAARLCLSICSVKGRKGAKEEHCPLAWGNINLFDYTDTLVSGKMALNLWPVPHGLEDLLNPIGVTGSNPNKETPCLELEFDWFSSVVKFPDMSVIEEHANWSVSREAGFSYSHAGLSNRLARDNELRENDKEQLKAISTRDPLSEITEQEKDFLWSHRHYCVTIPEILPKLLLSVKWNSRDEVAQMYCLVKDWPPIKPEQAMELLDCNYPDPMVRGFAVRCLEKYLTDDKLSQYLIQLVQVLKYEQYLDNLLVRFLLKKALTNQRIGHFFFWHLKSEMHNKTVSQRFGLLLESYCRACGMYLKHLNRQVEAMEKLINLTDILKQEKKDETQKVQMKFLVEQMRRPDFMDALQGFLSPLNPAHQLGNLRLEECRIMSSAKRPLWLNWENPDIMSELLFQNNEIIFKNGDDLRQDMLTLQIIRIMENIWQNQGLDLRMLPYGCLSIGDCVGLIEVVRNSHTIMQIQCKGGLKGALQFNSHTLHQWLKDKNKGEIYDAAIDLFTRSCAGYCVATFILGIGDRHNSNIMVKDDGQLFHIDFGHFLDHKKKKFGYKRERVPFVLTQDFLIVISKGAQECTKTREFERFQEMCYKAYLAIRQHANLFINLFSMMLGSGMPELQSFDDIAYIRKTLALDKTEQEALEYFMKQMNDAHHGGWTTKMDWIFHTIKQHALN
Chain of PI3Kα (P27986 whole entry partner): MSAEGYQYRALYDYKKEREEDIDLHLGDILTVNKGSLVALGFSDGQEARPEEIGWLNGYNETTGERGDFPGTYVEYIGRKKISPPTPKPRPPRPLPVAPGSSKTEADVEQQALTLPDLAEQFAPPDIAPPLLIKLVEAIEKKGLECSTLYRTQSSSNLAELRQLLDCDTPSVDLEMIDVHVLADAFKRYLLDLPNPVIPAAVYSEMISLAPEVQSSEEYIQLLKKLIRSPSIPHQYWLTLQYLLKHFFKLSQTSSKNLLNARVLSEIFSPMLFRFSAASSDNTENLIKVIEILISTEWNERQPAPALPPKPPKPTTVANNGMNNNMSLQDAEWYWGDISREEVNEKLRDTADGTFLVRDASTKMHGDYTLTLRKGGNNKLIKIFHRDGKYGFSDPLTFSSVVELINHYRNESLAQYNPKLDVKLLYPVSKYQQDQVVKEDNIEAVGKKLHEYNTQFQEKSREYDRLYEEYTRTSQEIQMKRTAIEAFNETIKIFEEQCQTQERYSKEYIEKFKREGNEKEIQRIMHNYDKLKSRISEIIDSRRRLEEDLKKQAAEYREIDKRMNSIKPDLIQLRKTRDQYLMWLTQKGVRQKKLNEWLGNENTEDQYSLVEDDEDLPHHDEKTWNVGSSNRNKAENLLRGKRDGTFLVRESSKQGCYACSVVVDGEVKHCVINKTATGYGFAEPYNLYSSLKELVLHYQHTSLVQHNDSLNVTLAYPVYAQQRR

In the case of `CC(C)c1cc(C(=O)N2CCc3c(sc4ncnc(Nc5cccc(Cl)c5)c34)C2)c(O)cc1O` [Compound 8c, (4-((3-chlorophenyl)amino)-5,8-dihydropyrido[4',3':4,5]thieno[2,3-d]pyrimidin-7(6H)-yl)(2,4-dihydroxy-5-isopropylphenyl)methanone], the IC50 [1] is reported as greater than 10000 nM, the IC50 [2] is reported as 37.1 nM and the “B16 GI ratio” value [3] is reported as 51.2%. The IC50 [4] was 196 nM.
For `CC(C)c1cc(C(=O)N2CCc3c(sc4ncnc(Nc5cccc(F)c5)c34)C2)c(O)cc1O` [Compound 8e, (2,4-dihydroxy-5-isopropylphenyl)(4-((3-fluorophenyl)amino)-5,8-dihydropyrido[4',3':4,5]thieno[2,3-d]pyrimidin-7(6H)-yl)methanone], the IC50 [1] was greater than 10000 nM, the IC50 [2] was 40.2 nM and the “B16 GI ratio” value [3] was 38.9%. It also gave an IC50 [4] of 229 nM.
With `CC(C)c1cc(C(=O)N2CCc3c(sc4ncnc(Nc5cccc(O)c5)c34)C2)c(O)cc1O` [Compound 8j, (2,4-dihydroxy-5-isopropylphenyl)(4-((3-hydroxyphenyl)amino)-5,8-dihydropyrido[4',3':4,5]thieno[2,3-d]pyrimidin-7(6H)-yl)methanone] the IC50 [1] was 716 nM, the IC50 [2] was 147 nM and the “B16 GI ratio” value [3] was 36.0%. It also gave an IC50 [4] of 207 nM.
With `CC(C)c1cc(C(=O)N2CCc3c(sc4ncnc(N(C)C)c34)C2)c(O)cc1O` [Compound 8n, (2,4-dihydroxy-5-isopropylphenyl)(4-(dimethylamino)-5,8-dihydropyrido[4',3':4,5]thieno[2,3-d]pyrimidin-7(6H)-yl)methanone] the “B16 GI ratio” value [3] was 46.7%, the IC50 [4] was 79.5 nM and the IC50 [5] was 568 nM.
In the case of `CC(C)c1cc(C(=O)N2CCc3c(sc4ncnc(N5CCCC5)c34)C2)c(O)cc1O` [Compound 8l, (2,4-dihydroxy-5-isopropylphenyl)(4-(pyrrolidin-1-yl)-5,8-dihydropyrido[4',3':4,5]thieno[2,3-d]pyrimidin-7(6H)-yl)methanone], the “B16 GI ratio” value [3] is reported as 60.4%, the IC50 [4] is reported as 65 nM and the IC50 [5] is reported as 169 nM.
In the case of `CC(C)c1cccc(Nc2ncnc3sc4c(c23)CCN(C(=O)c2cc(C(C)C)c(O)cc2O)C4)c1` [Compound 8h, (2,4-dihydroxy-5-isopropylphenyl)(4-((3-isopropylphenyl)amino)-5,8-dihydropyrido[4',3':4,5]thieno[2,3-d]pyrimidin-7(6H)-yl)methanone], the IC50 [1] is reported as greater than 10000 nM, the IC50 [2] is reported as 380 nM and the “B16 GI ratio” value [3] is reported as 39.1%. It also gave an IC50 [4] of 468 nM.
In the case of `CC(C)c1cc(C(=O)N2CCc3c(sc4ncnc(N5CCCCC5)c34)C2)c(O)cc1O` [Compound 8k, (2,4-dihydroxy-5-isopropylphenyl)(4-(piperidin-1-yl)-5,8-dihydropyrido[4',3':4,5]thieno[2,3-d]pyrimidin-7(6H)-yl)methanone], the “B16 GI ratio” value [3] is reported as 65.2%, the IC50 [4] is reported as 51.9 nM and the IC50 [5] is reported as 133 nM.
`CC(C)c1cc(C(=O)N2CCc3c(sc4ncnc(N5CCOCC5)c34)C2)c(O)cc1O` [Compound 8m, (2,4-dihydroxy-5-isopropylphenyl)(4-morpholino-5,8-dihydropyrido[4',3':4,5]thieno[2,3-d]pyrimidin-7(6H)-yl)methanone] was tested, and the “cleavage of apoptosis related proteins (western blot)” value ([6]; B16 cells) was “cleavage of Caspase-3, Caspase-8, Caspase-9 and PARP”, the “expression levels of Hsp90 client proteins cdc37, CDK4, EGFR, bRaf and cRaf (western blot)” value ([6]; B16 cells) was “remarkably suppressed” and the “expression levels of Hsp90α and Hsp70 (western blot)” value ([6]; B16 cells) was “declined”. The “p-Akt (Ser473), p-Akt (Thr308) and total Akt expression (western blot)” value ([6]; B16 cells) was “downregulated”, the “E-cadherin expression (western blot)” value ([6]; B16 cells, 20, 40 μg/mL) was “up-regulated” and the “expression of MMPs, vimentin, N-cadherin, β-catenin, ZEB1 (western blot)” value ([6]; B16 cells, 20, 40 μg/mL) was “remarkably down-regulated”. The “autophosphorylation of PI3Kα (western blot)” value ([6]; B16 cells, total PI3Kα not influenced) was “inhibited”, the “cytotoxic activity in several cancer cells” value [7] was “most potent in melanoma cells” and the “wound areas (cell migration)” value [8] was “minimal changes”. For the same compound, the “clone formation, size and number of the colonies” value [9] was “dose-dependent decline”, the “cell invasion (Matrigel Transwell)” value [10] was “remarkable decrease” and the IC50 ([3]; B16, 24 h) was roughly 0.56 µg/mL (≈ 1.23 µM). The IC50 ([3]; B16, 48 h) was roughly 0.47 µg/mL (≈ 1.03 µM), the “apoptotic positive cells in tumor tissue (TUNEL)” value ([11]; B16 xenograft tumor sections, among all therapeutic groups) was “highest number of apoptotic positive cells” and the “Ki-67 positive cells in tumor tissue” value ([11]; B16 xenograft tumor sections, p < .01) was “most significant suppression”. For the same compound, the “cell counts in G1 phase” value [12] was “corresponding descent”, the “cell counts in G2 phase” value [12] was “significantly increased” and the apoptotic positive cells [13] was “significant increase”. For the same compound, the IC50 [5] was 48.4 nM.
With `CCc1cccc(Nc2ncnc3sc4c(c23)CCN(C(=O)c2cc(C(C)C)c(O)cc2O)C4)c1` [Compound 8a, (2,4-dihydroxy-5-isopropylphenyl)(4-((3-ethylphenyl)amino)-5,8-dihydropyrido[4',3':4,5]thieno[2,3-d]pyrimidin-7(6H)-yl)methanone] the IC50 [1] was greater than 10000 nM, the IC50 [2] was 60.7 nM and the “B16 GI ratio” value [3] was 26.8%. For the same compound, the IC50 [4] was 375 nM.
For `COc1cccc(Nc2ncnc3sc4c(c23)CCN(C(=O)c2cc(C(C)C)c(O)cc2O)C4)c1` [Compound 8g, (2,4-dihydroxy-5-isopropylphenyl)(4-((3-methoxyphenyl)amino)-5,8-dihydropyrido[4',3':4,5]thieno[2,3-d]pyrimidin-7(6H)-yl)methanone], the IC50 [1] was greater than 10000 nM, the IC50 [2] was 71 nM and the “B16 GI ratio” value [3] was 37.5%. The IC50 [4] was 210 nM.
In the case of `Cc1cccc(Nc2ncnc3sc4c(c23)CCN(C(=O)c2cc(C(C)C)c(O)cc2O)C4)c1` [Compound 8d, (2,4-dihydroxy-5-isopropylphenyl)(4-(m-tolylamino)-5,8-dihydropyrido[4',3':4,5]thieno[2,3-d]pyrimidin-7(6H)-yl)methanone], the IC50 [1] is reported as greater than 10000 nM, the IC50 [2] is reported as 51.8 nM and the “B16 GI ratio” value [3] is reported as 41.7%. It also gave an IC50 [4] of 318 nM.
With `CC(C)c1cc(C(=O)N2CCc3c(sc4ncnc(Nc5ccc(Br)cc5)c34)C2)c(O)cc1O` [Compound 8b, (4-((4-bromophenyl)amino)-5,8-dihydropyrido[4',3':4,5]thieno[2,3-d]pyrimidin-7(6H)-yl)(2,4-dihydroxy-5-isopropylphenyl)methanone] the IC50 [1] was greater than 10000 nM, the IC50 [2] was 49.9 nM and the “B16 GI ratio” value [3] was 33.6%. It also gave an IC50 [4] of 290 nM.
In the case of `Oc1cccc(-c2nc(N3CCOCC3)c3oc4ncccc4c3n2)c1` [PI-103, reference compound], the “tumor growth inhibition ratio” value [11] is reported as 29%.
For `CC(C)c1cc(-c2n[nH]c(=O)n2-c2ccc3c(ccn3C)c2)c(O)cc1O` [Ganetespib, reference compound], the “tumor growth inhibition ratio” value [11] was 57%.
With `Cc1ccc(Nc2ncnc3sc4c(c23)CCN(C(=O)c2cc(C(C)C)c(O)cc2O)C4)c(C)c1` [Compound 8i, (2,4-dihydroxy-5-isopropylphenyl)(4-((2,4-dimethylphenyl)amino)-5,8-dihydropyrido[4',3':4,5]thieno[2,3-d]pyrimidin-7(6H)-yl)methanone] the IC50 [1] was 169 nM, the IC50 [2] was 578 nM and the “B16 GI ratio” value [3] was 24.8%. It also gave an IC50 [4] of 1640 nM.
`CC(C)c1cc(C(=O)N2CCc3c(sc4ncnc(Nc5ccc(Cl)cc5)c34)C2)c(O)cc1O` [Compound 8f, (4-((4-chlorophenyl)amino)-5,8-dihydropyrido[4',3':4,5]thieno[2,3-d]pyrimidin-7(6H)-yl)(2,4-dihydroxy-5-isopropylphenyl)methanone] was tested, and the IC50 [1] was greater than 10000 nM, the IC50 [2] was 76.6 nM and the “B16 GI ratio” value [3] was 29.5%. The IC50 [4] was 318 nM.

From PMC8853710 (Journal of Enzyme Inhibition and Medicinal Chemistry, 2019)
